Laboratory results: ChEMBL document CHEMBL5661974, “Pharmacologic characterization of a potent inhibitor of class I phosphatidylinositide 3-kinases” (Cancer Res, 2007)
Calls of active or inactive are those of the source. No cut-off for these calls is given here.

Key:
[1] = tested on: PC-3; experiment: Antiproliferative activity against human PC-3 cells harboring PTEN deletion assessed as cell growth inhibition incubated for 96 hrs by SRB assay; type: functional
[2] = tested on: U-87 MG; experiment: Antiproliferative activity against human U-87MG cells harboring PTEN deletion assessed as cell growth inhibition incubated for 96 hrs by SRB assay; type: functional, U-87MG ATCC
[3] = tested on: A2780; experiment: Antiproliferative activity against human A2780 cells harboring PI3KCA/PTEN mutant assessed as cell growth inhibition incubated for 96 hrs by SRB assay; type: functional
[4] = tested on: MDA-MB-435; experiment: Antiproliferative activity against human MDA-MB-435 cells harboring AKT assessed as cell growth inhibition incubated for 96 hrs by SRB assay; type: functional
[5] = Inhibition of recombinant human PI3K in cricetulus griseus CHO cells expressing GFP-tagged AKT1 assessed as translocation to the plasma membrane following IGF-1 stimulation by fluorescence assay
Procedure, shortened: (§1)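 CHO cells expressing GFP-tagged AKT1, AKT2, AKT3 or PDK1, held in 0.05% serum with 0.1% BSA and stimulated with 100 nmol/L IGF-1. Plasma-membrane translocation was read by automated fluorescence imaging, with IC50 from concentration-response curves; Z' above 0.5.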

[6] = Inhibition of recombinant human PI3K in cricetulus griseus CHO cells expressing GFP-tagged AKT2 assessed as translocation to the plasma membrane following IGF-1 stimulation by fluorescence assay; procedure, shortened: as §1
[7] = Inhibition of recombinant human PI3K in cricetulus griseus CHO cells expressing GFP-tagged PDK1 assessed as translocation to the plasma membrane following IGF-1 stimulation by fluorescence assay; procedure, shortened: as §1
[8] = Drug metabolism in mouse microsomes incubated for 30 mins by LC-MS/MS analysis; type: ADME, Microsome; conditions: read-out: Drug metabolism
Procedure, shortened: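 Mouse or human microsomes incubated 30 min with inhibitor at 1 or 10 μmol/L. Metabolite detection by LC-MS/MS on an ion trap, with a 10–90% methanol gradient over 6 min and scan range 50–1,000 amu.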

[9] = Volume of distribution at steady state in BALB/C mouse at 2.5 mg/kg, iv by LC-MS/MS analysis; type: ADME, organism-based; conditions: in vivo, read-out: Vdss
Procedure, shortened: (§2)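 Female BALB/c mice, 6–8 weeks old, given 2.5 mg/kg i.v. in 10% DMSO, 0.5% Tween 20 in saline. Plasma came from serial bleeds; tissues were homogenized in 2 or 3 volumes PBS. Samples were methanol-precipitated with an analogue internal standard, then LC-MS/MS by multiple reaction monitoring against an 8-point external calibration of 2–20,000 nmol/L. Parameters came from WinNonlin noncompartmental analysis, model 201 for plasma and model 200 for tissues.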

[10] = Cmax in BALB/C mouse liver at 2.5 mg/kg, iv by LC-MS/MS analysis; type: ADME, organism-based; procedure, shortened: as §2
[11] = Cmax in BALB/C mouse spleen at 2.5 mg/kg, iv by LC-MS/MS analysis; type: ADME, organism-based; procedure, shortened: as §2
[12] = Cmax in BALB/C mouse plasma at 50 mg/kg, ip by LC-MS/MS analysis; type: ADME, organism-based; conditions: in vivo
Procedure, shortened: (§3)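 Female BALB/c mice, 6–8 weeks old, dosed i.p. at 50 mg/kg in 20% […] β-cyclodextrin in saline, 0.1 mL/10 g. Serial blood samples; plasma was methanol-precipitated with an analogue internal standard. LC-MS/MS multiple reaction monitoring, external calibration 2–20,000 nmol/L. Noncompartmental analysis, model 200.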

[13] = Tmax in BALB/C mouse plasma at 2.5 mg/kg, iv by LC-MS/MS analysis; type: ADME, organism-based; procedure, shortened: as §2
[14] = Tmax in BALB/C mouse liver at 2.5 mg/kg, iv by LC-MS/MS analysis; type: ADME, organism-based; procedure, shortened: as §2
[15] = Tmax in BALB/C mouse kidney at 2.5 mg/kg, iv by LC-MS/MS analysis; type: ADME, organism-based; procedure, shortened: as §2
[16] = AUClast in BALB/C mouse plasma at 2.5 mg/kg, iv by LC-MS/MS analysis; type: ADME, organism-based; procedure, shortened: as §2
[17] = AUClast in BALB/C mouse liver at 2.5 mg/kg, iv by LC-MS/MS analysis; type: ADME, organism-based; procedure, shortened: as §2
[18] = Volume of distribution in BALB/C mouse plasma at 50 mg/kg, ip by LC-MS/MS analysis; type: ADME, organism-based; conditions: in vivo; procedure, shortened: as §3
[19] = Half life in BALB/C mouse plasma at 2.5 mg/kg, iv by LC-MS/MS analysis; type: ADME, organism-based; procedure, shortened: as §2
[20] = Half life in BALB/C mouse liver at 2.5 mg/kg, iv by LC-MS/MS analysis; type: ADME, organism-based; procedure, shortened: as §2
[21] = tested on: U-87 MG; experiment: Antitumor activity against human U-87MG cells xenografted female Ncr model assessed as ratio of p-AKT Ser473/total AKT at 100 mg/kg, ip by 30 to 60 mins after dosing by electrochemiluminescent immunoassay relative to control; type: functional, U-87MG ATCC; conditions: time 30-60 min
[22] = tested on: U-87 MG; experiment: Antitumor activity against PTEN null human U-87MG cells xenografted female Ncr model assessed as T/C at 70 mg/kg, ip administered once a daily for 14 days relative to control; type: functional, U-87MG ATCC; conditions: time 14 day
[23] = tested on: HCT-116; experiment: Antitumor activity against PIK3CA mutant human HCT-116 cells xenografted female Ncr model assessed as T/C at 30 mg/kg, ip administered once a daily for 14 days relative to control; type: functional; conditions: time 14 day
[24] = tested on: HCT-116; experiment: Antitumor activity against PIK3CA mutant human HCT-116 cells xenografted female Ncr model assessed as T/C at 30 mg/kg, ip administered twice a daily for 14 days relative to control; type: functional; conditions: time 14 day
[25] = tested on: PC-3; experiment: Antitumor activity against PTEN null human PC-3 cells xenografted male Ncr model assessed as T/C at 30 mg/kg, ip administered twice a daily for 14 days relative to control; type: functional; conditions: time 14 day
[26] = tested on: MDA-MB-435; experiment: Antitumor activity against ERB-B2 overexpressing human MDA-MB-435 cells xenografted female Ncr model assessed as T/C at 30 mg/kg, ip administered once a daily for 14 days relative to control; type: functional; conditions: time 14 day
[27] = tested on: MDA-MB-468; experiment: Antitumor activity against PTEN null human MDA-MB-468 cells xenografted female Ncr model assessed as T/C at 40 mg/kg, ip administered once a daily for 40 days relative to control; type: functional; conditions: time 40 day
[28] = tested on: IGROV-1; experiment: Antitumor activity against PIK3CA mutant human IGROV-1 cells xenografted female Ncr model assessed as T/C at 70 mg/kg, ip administered once a daily for 14 days relative to control; type: functional; conditions: time 14 day
[29] = tested on: OVCAR-3; conditions: Homo sapiens, dose 100.0 mg/kg, route ip, time 750.0 min
[30] = tested on: U-87 MG; experiment: Inhibition of cell invasion in human U-87MG cells at 50 nmol/L by transwell assay relative to control
[31] = tested on: U-87 MG; experiment: Antitumor activity against PTEN null human U-87MG cells xenografted female Ncr model assessed as body weight loss at 40 mg/kg, ip administered daily for 14 days relative to control; conditions: time 14 day
[32] = tested on: PC-3; experiment: Antitumor activity against PTEN null human PC-3 cells xenografted male Ncr model assessed as body weight loss at 30 mg/kg, ip administered twice a daily for 14 days relative to control; conditions: time 14 day

GI50 [1]: 0.1 µM
GI50 [2]: 0.18 µM
GI50 [3]: 0.5 µM
GI50 [4]: 0.13 µM
IC50 [5]: 0.017 µM
IC50 [6]: 0.013 µM
IC50 [7]: 0.066 µM
metabolised at 0.5 h [8]: > 70%
Vd [9]: 0.052 L
Cmax [10]: 802 nM
Cmax [11]: 1360 nM
Cmax [12]: 6680 nM
Tmax [13]: 0 h
Tmax [14]: 4.98 min
Tmax [15]: 4.98 min
AUC(0-t) [16]: 0.624 µM·h
AUC(0-t) [17]: 0.801 µM·h
Vd [18]: 0.71 L
half-life [19]: 42 min
half-life [20]: 252 min
Compound: Oc1cccc(-c2nc(N3CCOCC3)c3oc4ncccc4c3n2)c1 [PI-103]
Activity [21]: ~50%
T/C [22]: 45.8%
T/C [23]: 68%
T/C [24]: 28%
T/C [25]: 43.3%
T/C [26]: 85%
T/C [27]: 52.8%
T/C [28]: 74.7%
inhibition [29]: Active
inhibition at 0.05 µM [30]: 44%
Body weight loss [31]: <15%
Body weight loss [32]: <15%
